Our source for the Ratio and Ki values is ChEMBL document CHEMBL1145040, “Biaryl analogues of conformationally constrained tricyclic tropanes as potent and selective norepinephrine reuptake inhibitors: synthesis and evaluation of their uptake inhibition at monoamine transporter sites” (J Med Chem, 2003).

Experiment [1] deals with Monoamine transporters; Norepininephrine & dopamine (Rattus norvegicus) (UniProt P23977+Q9WTR4). The experiment is described as follows: Uptake ratio at norepinephrine to dopamine transporters from rat brain. The procedure, abridged:
(§1)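 Selectivity ratios calculated from Ki values of the rat brain synaptosomal [3H]DA, [3H]5-HT and [3H]NE uptake inhibition assays.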

Experiment [2] concerns the target Sodium-dependent dopamine transporter (Rattus norvegicus, UniProt P23977). The experiment is described as follows: Ability to inhibit [3H]DA reuptake at dopamine transporter from rat brain. In outline: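 Rat brain P2 synaptosomes in modified KRH buffer (pH 7.4, nialamide); drug preincubation 30 min at 4 °C, then 15 min at 37 °C. [3H]DA (~5 nM final) uptake for 5 min, ended with cold sodium-free buffer, GF/C filtration and scintillation counting.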

Experiment [3] deals with Norepinephrine transporter (Rattus norvegicus, UniProt Q9WTR4). The experiment is described as follows: Ability to inhibit [3H]NE reuptake at norepinephrine transporter from rat brain. The procedure, abridged:
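Synaptosomes (P2, rat brain) in modified KRH buffer (pH 7.4, nialamide) with drug, 30 min at 4 °C then 15 min at 37 °C. [3H]NE (9 nM final) uptake for 5 min; terminated by cold sodium-free buffer, GF/C filtration and scintillation counting. Specific uptake defined with 3 μM desipramine.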

Experiment [4] addresses Sodium-dependent serotonin transporter (Rattus norvegicus, UniProt P31652). The experiment is described as follows: Ability to inhibit [3H]5-HT reuptake at serotonin transporter from rat brain. The procedure, abridged:
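P2 synaptosomes from rat brain in modified KRH buffer (pH 7.4, nialamide), preincubated with drug 30 min at 4 °C, then 15 min at 37 °C. [3H]5-HT (~5 nM final) added for 5 min; stopped with cold sodium-free buffer, then GF/C filtration and scintillation counting. Nonspecific uptake set with 10 μM fluoxetine.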

Experiment [5] concerns the target Monoamine transporters; serotonin & dopamine (Rattus norvegicus) (UniProt P31652+P23977). The experiment is described as follows: Uptake ratio at serotonin to dopamine transporters from rat brain. The procedure, abridged:
as §1

The target in experiment [6] is Monoamine transporters; Norepinephrine & serotonin (Rattus norvegicus) (UniProt P31652+Q9WTR4). The experiment is described as follows: Uptake ratio at norepinephrine to serotonin transporters from rat brain. The procedure, abridged:
as §1

pKi: −log10 of the molar value. A value given as a limit tells only on which side of the number the result lay.

Chain of Sodium-dependent dopamine transporter (P23977 whole entry): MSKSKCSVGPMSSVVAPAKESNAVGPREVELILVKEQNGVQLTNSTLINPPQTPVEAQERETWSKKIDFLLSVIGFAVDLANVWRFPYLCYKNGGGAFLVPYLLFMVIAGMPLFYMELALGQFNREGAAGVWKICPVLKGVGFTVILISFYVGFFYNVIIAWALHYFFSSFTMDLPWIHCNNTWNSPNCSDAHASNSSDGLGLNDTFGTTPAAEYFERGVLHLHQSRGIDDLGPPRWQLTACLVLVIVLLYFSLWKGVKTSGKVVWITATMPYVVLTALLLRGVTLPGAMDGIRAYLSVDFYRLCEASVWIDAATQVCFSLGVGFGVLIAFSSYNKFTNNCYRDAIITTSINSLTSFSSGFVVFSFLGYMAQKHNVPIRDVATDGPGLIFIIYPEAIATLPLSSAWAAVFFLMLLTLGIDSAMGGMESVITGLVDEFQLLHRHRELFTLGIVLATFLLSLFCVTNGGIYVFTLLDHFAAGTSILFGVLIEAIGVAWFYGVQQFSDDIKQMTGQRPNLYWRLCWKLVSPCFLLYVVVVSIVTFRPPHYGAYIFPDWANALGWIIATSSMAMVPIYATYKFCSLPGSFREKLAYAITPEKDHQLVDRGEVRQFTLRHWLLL
Chain of Monoamine transporters; serotonin & dopamine (Rattus norvegicus) (P23977 whole entry, looked up): as the sequence (P23977 whole entry) above
Chain of Monoamine transporters; serotonin & dopamine (Rattus norvegicus) (P31652 whole entry, looked up): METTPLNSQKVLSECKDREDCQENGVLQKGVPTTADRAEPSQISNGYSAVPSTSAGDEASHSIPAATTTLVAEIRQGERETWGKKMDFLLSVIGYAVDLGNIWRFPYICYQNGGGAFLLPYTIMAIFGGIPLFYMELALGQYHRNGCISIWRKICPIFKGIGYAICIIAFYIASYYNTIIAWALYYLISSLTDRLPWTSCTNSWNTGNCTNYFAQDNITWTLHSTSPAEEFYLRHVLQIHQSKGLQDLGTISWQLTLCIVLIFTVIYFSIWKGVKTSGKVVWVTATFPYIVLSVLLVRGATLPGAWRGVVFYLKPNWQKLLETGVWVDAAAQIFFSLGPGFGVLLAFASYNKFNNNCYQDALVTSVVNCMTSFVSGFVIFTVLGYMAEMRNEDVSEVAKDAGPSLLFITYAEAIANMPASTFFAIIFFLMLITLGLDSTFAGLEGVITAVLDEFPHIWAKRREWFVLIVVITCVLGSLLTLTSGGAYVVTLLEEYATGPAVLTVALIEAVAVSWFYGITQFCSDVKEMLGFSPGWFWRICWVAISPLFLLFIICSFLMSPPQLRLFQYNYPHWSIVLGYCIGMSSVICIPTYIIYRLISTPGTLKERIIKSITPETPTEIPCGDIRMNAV
Chain of Sodium-dependent serotonin transporter (P31652 whole entry): as the sequence (P31652 whole entry, looked up) above
Chain of Norepinephrine transporter (Q9WTR4 whole entry): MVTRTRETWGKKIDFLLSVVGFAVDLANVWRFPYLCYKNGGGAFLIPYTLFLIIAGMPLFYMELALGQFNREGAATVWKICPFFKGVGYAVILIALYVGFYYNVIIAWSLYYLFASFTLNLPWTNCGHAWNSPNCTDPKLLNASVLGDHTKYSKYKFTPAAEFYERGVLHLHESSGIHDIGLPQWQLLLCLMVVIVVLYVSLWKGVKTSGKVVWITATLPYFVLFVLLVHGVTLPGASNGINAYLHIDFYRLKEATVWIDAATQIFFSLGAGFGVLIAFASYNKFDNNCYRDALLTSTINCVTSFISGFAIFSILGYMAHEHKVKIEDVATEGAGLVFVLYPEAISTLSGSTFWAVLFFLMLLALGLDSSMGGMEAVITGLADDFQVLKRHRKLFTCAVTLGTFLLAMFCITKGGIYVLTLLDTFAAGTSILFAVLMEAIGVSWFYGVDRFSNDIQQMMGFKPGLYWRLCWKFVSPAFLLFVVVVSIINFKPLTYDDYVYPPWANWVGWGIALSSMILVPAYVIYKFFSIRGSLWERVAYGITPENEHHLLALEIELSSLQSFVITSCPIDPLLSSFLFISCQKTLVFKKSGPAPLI

Take `COC(=O)C1C2CCC3CCC1N(C/C2=C\c1ccc(-c2ccccc2)s1)C3` (centres undefined): the Ratio turned out to be 0.08 in experiment [1], 0.4 in experiment [5] and 0.19 in experiment [6]. Moreover, the negative logarithm of the Ki (pKi) in experiment [2] was 6.75; in experiment [3], 7.87; in experiment [4] it was 7.15.
Take `COC(=O)C1C2CCC3CCC1N(C/C2=C\c1ccc(-c2ccc(I)cc2)cc1)C3` (centres undefined): the results for the Ratio in experiment [1] and in experiment [5] were 0.3 and 1.75, respectively. Besides, the pKi in experiment [2] is 6.42; in experiment [3], 6.94; in experiment [4] it was 6.18.
Regarding `COC(=O)C1C2CCC3CCC1N(C/C2=C\c1ccc(-c2cccc(Cl)c2)cc1)C3` (centres undefined), the figures for the Ratio in experiment [1], in experiment [5] and in experiment [6] were 0.2, 2.4 and 0.08, respectively. Also, the negative logarithm of the Ki (pKi) was 7.05 in experiment [2], 7.76 in experiment [3] and 6.67 in experiment [4].
Turning to `CC(=O)OCC1C2CCC3CCC1N(C/C2=C\c1ccc(-c2ccccc2)cc1)C3` (centres undefined), the Ratio worked out at 0.35 in experiment [1], 0.28 in experiment [5] and 1.24 in experiment [6]. The pKi in experiment [2] is 6.78; in experiment [3], 7.24; in experiment [4] it was 7.34.
Regarding `COC(=O)C1C2CCC3CCC1N(C/C2=C\c1ccc(-c2ccc(C#N)cc2)cc1)C3` (centres undefined), the figures for the Ratio in experiment [1], in experiment [5] and in experiment [6] were 0.69, 19.3 and 0.04, respectively. In addition, the results for the pKi in experiment [2], in experiment [3] and in experiment [4] were 7.33, 7.49 and 6.04, respectively.
`COC(=O)C1C2CCC3CCC1N(C/C2=C\c1ccc(-c2ccco2)cc1)C3` (centres undefined): the Ratio in experiment [1] was 0.14; in experiment [5] it was 2.54; in experiment [6], 0.06. Besides, the pKi in experiment [2] was 7.01; in experiment [3], 7.86; in experiment [4], 6.61.
Regarding `COC(=O)C1C2CCC3CCC1N(C/C2=C\c1ccc(-n2cccc2)cc1)C3` (centres undefined), the figures for the Ratio in experiment [1], in experiment [5] and in experiment [6] were 0.08, 0.26 and 0.31, respectively. The negative logarithm of the Ki (pKi) was 6.25 in experiment [2], 7.34 in experiment [3] and 6.83 in experiment [4].
Consider `COC(=O)C1C2CCC3CCC1N(C/C2=C\c1ccc(-c2cccs2)cc1)C3` (centres undefined), for which the figures for the Ratio in experiment [1], in experiment [5] and in experiment [6] were 0.13, 0.47 and 0.27, respectively. The negative-log Ki (pKi) in experiment [2] was 6.81; in experiment [3], 7.70; in experiment [4], 7.14.
`COC(=O)C1C2CCC3CCC1N(C/C2=C\c1ccc(-c2ccc(C(F)(F)F)cc2)cc1)C3` (centres undefined): the Ratio in experiment [1] amounted to 0.37; in experiment [5], 0.71; in experiment [6] it was 0.52. Besides, the figures for the pKi in experiment [2], in experiment [3] and in experiment [4] were 5.51, 5.94 and 5.65, respectively.
On to `COC(=O)C1C2CCC3CCC1N(C/C2=C\c1ccc(-c2ccc(OC)cc2)s1)C3` (centres undefined), for which the Ratio came to 0.03 in experiment [1], 1.43 in experiment [5] and 0.02 in experiment [6]. In addition, the pKi in experiment [2] was 6.50; in experiment [3], 7.99; in experiment [4] it was 6.27.
Regarding `O=C(OCC1C2CCC3CCC1N(C/C2=C\c1ccc(-c2ccc(Cl)c(Cl)c2)c(Cl)c1)C3)c1ccccc1` (centres undefined), the results for the pKi in experiment [2], in experiment [3] and in experiment [4] were 5.25, below 5.00 and 6.02, respectively. The Ratio in experiment [5] turned out to be 0.17.
For the compound `COC(=O)[C@@H]1C2CCC3CCC1N(C/C2=C\c1ccc(-c2ccccc2)cc1)C3` (some centres undefined), the Ratio in experiment [1] was 0.02; in experiment [5], 1.29; in experiment [6], 0.02. Also, the negative logarithm of the Ki (pKi) in experiment [2] is 6.32; in experiment [3], 7.92; in experiment [4], 6.21.
For `COC(=O)C1C2CCC3CCC1N(C/C2=C\c1ccc(-c2ccc(C)cc2)cc1)C3` (centres undefined), the values for the Ratio in experiment [1], in experiment [5] and in experiment [6] were 0.11, 6.97 and 0.02, respectively. For the same compound, the values for the pKi in experiment [2], in experiment [3] and in experiment [4] were 6.67, 7.64 and 5.83, respectively.
As to `COC(=O)C1C2CCC3CCC1N(C/C2=C\c1ccc(-c2ccc(Cl)cc2)cc1)C3` (centres undefined), the Ratio in experiment [1] came out at 1.77; in experiment [5] it was 3.03; in experiment [6], 0.59. Further, the pKi was 6.38 in experiment [2], 6.13 in experiment [3] and 5.90 in experiment [4].
Take `COC(=O)C1C2CCC3CCC1N(C/C2=C\c1ccc(-c2ccsc2)cc1)C3` (centres undefined): the Ratio is 0.07 in experiment [1], 0.52 in experiment [5] and 0.14 in experiment [6]. For the same compound, the pKi in experiment [2] was 6.56; in experiment [3], 7.69; in experiment [4], 6.84.
In the case of `COC(=O)C1C2CCC3CCC1N(C/C2=C\c1ccc(-c2ccc(N(C)C)cc2)cc1)C3` (centres undefined), the Ratio was 0.05 in experiment [1], 0.95 in experiment [5] and 0.06 in experiment [6]. The figures for the pKi in experiment [2], in experiment [3] and in experiment [4] were 5.98, 7.24 and 6.00, respectively.
For the compound `COC(=O)C1C2CCC3CCC1N(C/C2=C\c1ccc(-c2ccc(C)s2)cc1)C3` (centres undefined), the pKi in experiment [2] is 6.17; in experiment [3], 7.65; in experiment [4] it was 6.70. Further, the results for the Ratio in experiment [5] and in experiment [6] were 0.3 and 0.11, respectively.
Regarding `OC[C@@H]1C2CCC3CCC1N(C/C2=C\c1ccc(-c2ccccc2)cc1)C3` (some centres undefined), the Ratio in experiment [1] is 0.14; in experiment [5], 1.19; in experiment [6], 0.12. The pKi in experiment [2] was 5.89; in experiment [3], 6.74; in experiment [4], 5.81.
As to `COC(=O)C1C2CCC3CCC1N(C/C2=C\c1ccc(-c2ccc(Cl)cc2Cl)cc1)C3` (centres undefined), the Ratio in experiment [1] is 0.29; in experiment [5] it was 0.25; in experiment [6], 1.19. The pKi in experiment [2] was 5.80; in experiment [3], 6.33; in experiment [4], 6.41.
On to `COC(=O)C1C2CCC3CCC1N(C/C2=C\c1ccc(-c2ccc(OC)cc2)cc1)C3` (centres undefined), for which the Ratio came out at 0.05 in experiment [1], 4.04 in experiment [5] and 0 in experiment [6]. The negative logarithm of the Ki (pKi) in experiment [2] is 6.08; in experiment [3] it was 7.41; in experiment [4], 5.47.
As for `COC(=O)C1C2CCC3CCC1N(C/C2=C\c1ccc(-c2cc(Cl)cc(Cl)c2)cc1)C3` (centres undefined), the values for the Ratio in experiment [1], in experiment [5] and in experiment [6] were 0.58, 3.62 and 0.16, respectively. Further, the results for the negative logarithm of the Ki (pKi) in experiment [2], in experiment [3] and in experiment [4] were 6.97, 7.21 and 6.42, respectively.
For `COC(=O)C1C2CCC3CCC1N(C/C2=C\c1ccc(-c2ccc(Cl)c(Cl)c2)cc1)C3` (centres undefined), the Ratio in experiment [1] was determined as 0.04; in experiment [5], 1.01; in experiment [6], 0.04. Besides, the figures for the pKi in experiment [2], in experiment [3] and in experiment [4] were 6.63, 8.01 and 6.62, respectively.
As to `COC(=O)C1C2CCC3CCC1N(C/C2=C\c1ccc(-c2ccccc2)c(Cl)c1)C3` (centres undefined), the Ratio in experiment [1] was 0.23; in experiment [5], 0.09; in experiment [6] it was 2.71. Also, the pKi in experiment [2] was 5.37; in experiment [3], 6.00; in experiment [4] it was 6.44.
